From ChEMBL document CHEMBL2203084, “Halogenated pentamethine cyanine dyes exhibiting high fidelity for G-quadruplex DNA” (Bioorg Med Chem, 2012)
The source made the active and inactive calls. The rule behind the calls is not given here.

Experiments:
Format in all cases: nucleic-acid assay
Nucleic Acid [1] = assay: Binding affinity to c-myc quadruplex DNA by mass spectrometry
In short: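 ESI-MS: c-myc DNA dialyzed against 50 mM ammonium acetate pH 7.2. Samples of 25–30 µM DNA with ligand at 0:1 to 4:1 molar ratios, infused directly at 5 µL/min. Capillary 2200 V, cone 30 V, desolvation 70 °C, source 100 °C. Spectra were collected for 10 min, with the last 2 min analyzed.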

Nucleic Acid [2] = assay: Binding affinity to c-myc quadruplex DNA by isothermal titration calorimetry
In short: (§1)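 ITC: ligand at 200 µM in Tris/K+ buffer injected into DNA at 20 µM in the same buffer, every 300 s, 29 injections. Heats of dilution were measured by injection into buffer and subtracted. The first injection was discarded. ΔH was from a single-site fit of heat per mole against molar ratio.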

Nucleic Acid [3] = assay: Binding affinity to Tel22 G-quadruplex DNA by isothermal titration calorimetry; in short: as §1
Nucleic Acid [4] = assay: Binding affinity to duplex DNA by isothermal titration calorimetry; in short: as §1
Nucleic Acid [5] = assay: Binding affinity to duplex DNA by two site-mode surface plasmon resonance analysis
In short: (§2)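 SPR: 5′-biotinylated DNA captured on a streptavidin chip (350–400 RU), with a blank reference cell. Ligand series from 1 nM to 1 µM injected at 25 µL/min for 5 min to steady state, then 5 min dissociation. Surface regenerated with 10 mM glycine pH 2.5. Steady-state RU was converted using predicted RUmax. Values are the mean of two experiments.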

Nucleic Acid [6] = assay: Binding affinity to c-myc quadruplex DNA by two site-mode surface plasmon resonance analysis; in short: as §2
Nucleic Acid [7] = assay: Binding affinity to Tel22 G-quadruplex DNA by two site-mode surface plasmon resonance analysis; in short: as §2
Nucleic Acid [8] = assay: Binding affinity to duplex DNA at 6:1 compound to DNA ratio by UV-spectrometer
In short: (§3)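 UV thermal denaturation in 1 cm quartz cuvettes; DNA at 2–3 µM single strand in HEPES buffer (50 mM KCl). Compound:DNA ratios 0:1 to 6:1. Absorbance followed versus temperature at 295 nm for Tel22 and 260 nm for the AATT hairpin duplex. ΔTm is the average of two independent trials, reproducible within 0.5 °C.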

Nucleic Acid [9] = assay: Binding affinity to Tel22 G-quadruplex DNA at 6:1 compound to DNA ratio by UV-spectrometer; in short: as §3
Nucleic Acid [10] = assay: Binding affinity to Tel22 G-quadruplex DNA at 4:1 compound to DNA ratio by UV-spectrometer; in short: as §3
Nucleic Acid [11] = assay: Binding affinity to Tel22 G-quadruplex DNA at 2:1 compound to DNA ratio by UV-spectrometer; in short: as §3
Nucleic Acid [12] = assay: Binding affinity to c-myc quadruplex DNA by circular dichroism analysis
In short: (§4)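 CD spectra were recorded at 25 °C in 50 mM KCl with 4 µM single-strand quadruplex, 1 cm quartz cuvette, scan 50 nm/min, response 1 s. Ligand was titrated at increasing ligand:quadruplex ratios, and induced CD in the ligand absorbance region was assessed qualitatively.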

Nucleic Acid [13] = assay: Binding affinity to Tel22 G-quadruplex DNA at 3:1 compound to DNA ratio by circular dichroism analysis; in short: as §4

| Activity (Nucleic Acid [1]) | Activity (Nucleic Acid [2]) | Activity (Nucleic Acid [3]) | Activity (Nucleic Acid [4]) | Activity (Nucleic Acid [5]) | Kb (Nucleic Acid [6]) | Kb (Nucleic Acid [7]) | ΔTm (Nucleic Acid [8]) [°C] | ΔTm (Nucleic Acid [9]) [°C] | ΔTm (Nucleic Acid [10]) [°C] | ΔTm (Nucleic Acid [11]) [°C] | Activity (Nucleic Acid [12]) | Activity (Nucleic Acid [13]) | SMILES |
| --- | --- | --- | --- | --- | --- | --- | --- | --- | --- | --- | --- | --- | --- |
| Active | Active | Active | inactive | inactive | 0.07 ×10⁶ /M | 0.74 ×10⁶ /M | 0.1 | 15.6 | 11.6 | 4.6 |  |  | CC1(C)C(/C=C/C(Br)=C/C=C2/N(CCC[N+](C)(C)C)c3ccccc3C2(C)C)=[N+](CCC[N+](C)(C)C)c2ccccc21 |
|  |  |  |  | inactive | inactive | inactive | 0.5 | 13.2 | 8.9 | 3.1 |  |  | CC1(C)C(/C=C/C=C/C=C2/N(CCC[N+](C)(C)C)c3ccc(Cl)cc3C2(C)C)=[N+](CCC[N+](C)(C)C)c2ccc(Cl)cc21 |
|  |  |  |  | inactive | 0.25 ×10⁶ /M | 0.13 ×10⁶ /M | 1.8 | 20 | 17 | 8 |  |  | CC1(C)C(/C=C/C(Br)=C/C=C2/N(CCC[N+](C)(C)C)c3ccc(Cl)cc3C2(C)C)=[N+](CCC[N+](C)(C)C)c2ccc(Cl)cc21 |
|  |  |  | inactive | inactive | 2 ×10⁶ /M | 0.06 ×10⁶ /M | 1.2 | 20.3 | 16.2 | 8 | Active | Active | CC1(C)C(/C=C/C(Br)=C/C=C2/N(CCC[N+](C)(C)C)c3ccc(Br)cc3C2(C)C)=[N+](CCC[N+](C)(C)C)c2ccc(Br)cc21 |
|  |  |  |  | inactive | 0.6 ×10⁶ /M | 0.08 ×10⁶ /M | 2.8 | 13.2 | 12.2 | 4.6 |  |  | CC1(C)C(/C=C/C(Cl)=C/C=C2/N(CCC[N+](C)(C)C)c3ccccc3C2(C)C)=[N+](CCC[N+](C)(C)C)c2ccccc21 |
| Active |  |  |  | inactive | 0.07 ×10⁶ /M | 0.17 ×10⁶ /M | 0 | 8.7 | 4.6 | 2.1 | Active | Active | CC1(C)C(/C=C/C=C/C=C2/N(CCC[N+](C)(C)C)c3ccccc3C2(C)C)=[N+](CCC[N+](C)(C)C)c2ccccc21 |
|  |  |  | inactive | inactive | 3.6 ×10⁶ /M | 0.59 ×10⁶ /M | 1.1 |  | 15.6 | 2.5 | Active | Active | CC1(C)C(/C=C/C=C/C=C2/N(CCC[N+](C)(C)C)c3ccc(Br)cc3C2(C)C)=[N+](CCC[N+](C)(C)C)c2ccc(Br)cc21 |
|  |  |  |  | inactive | 0.23 ×10⁶ /M | 0.08 ×10⁶ /M | 2.3 | 19 | 15 | 7 |  |  | CC1(C)C(/C=C/C(Cl)=C/C=C2/N(CCC[N+](C)(C)C)c3ccc(Cl)cc3C2(C)C)=[N+](CCC[N+](C)(C)C)c2ccc(Cl)cc21 |
|  |  |  |  | inactive | 0.2 ×10⁶ /M | 0.05 ×10⁶ /M | 2.5 | 21 | 16 | 9 |  |  | CC1(C)C(/C=C/C(Cl)=C/C=C2/N(CCC[N+](C)(C)C)c3ccc(Br)cc3C2(C)C)=[N+](CCC[N+](C)(C)C)c2ccc(Br)cc21 |
